Laboratory results from article PMC4834131 (CPT: Pharmacometrics & Systems Pharmacology, 2016).
In brackets after ≈: the same amount, converted by molar mass.

How the values were obtained:
logD7.4 = type: physicochemical; settings: pH 7.4
[1] = Fraction unbound in plasma; type: in vitro ADME
glucocorticoid receptor = biological target: T1, glucocorticoid receptor (Rattus norvegicus, UniProt P06536); experiment: In vivo glucocorticoid receptor occupancy study; settings: iv, read-out: Observed receptor occupancy
T1 sequence (P06536 1-795): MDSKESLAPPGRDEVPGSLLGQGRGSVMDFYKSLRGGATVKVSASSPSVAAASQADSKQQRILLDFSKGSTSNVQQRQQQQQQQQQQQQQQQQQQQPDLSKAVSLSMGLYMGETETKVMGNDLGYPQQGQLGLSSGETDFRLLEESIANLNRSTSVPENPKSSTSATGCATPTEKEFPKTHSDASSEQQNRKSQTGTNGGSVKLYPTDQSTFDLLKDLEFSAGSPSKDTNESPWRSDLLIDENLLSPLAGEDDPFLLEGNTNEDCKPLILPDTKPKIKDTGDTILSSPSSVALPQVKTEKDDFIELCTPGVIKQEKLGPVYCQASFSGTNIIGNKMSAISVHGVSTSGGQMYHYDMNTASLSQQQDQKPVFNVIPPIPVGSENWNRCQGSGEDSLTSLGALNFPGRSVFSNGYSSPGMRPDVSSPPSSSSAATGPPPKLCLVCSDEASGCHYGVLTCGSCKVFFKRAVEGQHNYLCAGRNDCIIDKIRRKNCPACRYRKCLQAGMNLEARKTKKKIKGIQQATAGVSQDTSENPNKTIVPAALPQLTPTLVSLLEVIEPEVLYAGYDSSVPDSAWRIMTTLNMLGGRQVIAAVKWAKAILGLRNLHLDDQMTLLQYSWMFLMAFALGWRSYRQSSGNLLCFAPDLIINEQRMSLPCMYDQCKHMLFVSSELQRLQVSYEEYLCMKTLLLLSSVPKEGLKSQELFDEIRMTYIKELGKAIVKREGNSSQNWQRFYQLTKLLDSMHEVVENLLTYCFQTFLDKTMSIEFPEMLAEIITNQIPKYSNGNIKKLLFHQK

[2] = Unbound lung volume of distribution; type: in vitro ADME
[3] = Estimation of solubility Cs by fitting PBPK model to total lung concentrations; type: in vivo; settings: rat, inhaled, 11.3 nmol/kg
In short: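 Fit of the whole-body PBPK model with lung disposition to total lung concentrations in rats after nose-only inhalation (lung deposited dose 11.3 nmol/kg). Fitting used nonlinear least squares (Levenberg–Marquardt). The starting value came from an exhaustive sum-of-squares search over a broad range, then 300 candidates within ±200 nM of the best solution. Particle dissolution followed the Nernst–Brunner equation; all other inputs were fixed.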

[4] = In vitro apparent permeability across CaCo2-monolayers; type: in vitro ADME; settings: human, Caco-2
[5] = PK study after i.v. administration in rats; type: in vivo; settings: rat, plasma, iv, 90 nmol/kg

logD (logD7.4): 4.2
fraction unbound [1]: 0.016
receptor occupancy at 0.02 µmol/kg (glucocorticoid receptor): 27 ± 9.7%
receptor occupancy at 0.75 µmol/kg (glucocorticoid receptor): 100 ± 3.5%
Vu,lung (unbound lung volume of distribution) [2]: 213.4 mL/g lung tissue
solubility [3]: 4.53 µM (≈ 2.27 µg/mL)
Papp [4]: 46.9 ×10⁻⁶ cm/s
clearance ([5]; CLP (plasma clearance)): 182 mL/min/kg
Vd ([5]; Vdss (volume of distribution at steady state)): 12.5 L/kg
Structure (SMILES): CCC(=O)O[C@]1(C(=O)SCF)[C@H](C)C[C@H]2[C@@H]3C[C@H](F)C4=CC(=O)C=C[C@]4(C)[C@@]3(F)[C@@H](O)C[C@@]21C [fluticasone propionate]
